Measured values of several laboratories.
Lines come from different studies, so protocols differ.

Compound	test system	conditions	concentration
CC(C)c1cc(C(=O)NCCN)c2cnn(C(C)C)c2n1	female BALB/c mouse, plasma	intraperitoneal, 50 mg/kg, 15 min	2010 ng/mL
NCc1cc2c(cc1F)C(=O)N(C1CCC(=O)NC1=O)C2 (centres unmarked)	male CD-1 mouse, plasma	intravenous, 1 mg/kg, 4 h	2.8 ng/mL
Fc1ccc(Oc2ccc(Nc3ccc4ncc(OCC5CCNCC5)nc4c3)cc2)cc1	SCID mouse, plasma	intraperitoneal, 50 mg/kg, 24 h	1700 nM
OCc1nc2ccc(NCc3ccc(C(F)(F)F)cc3)cc2[nH]1	male BALB/c mouse, brain	intravenous, 1 mg/kg, 6 h	26.1 ng/g
CC1(C)NC(=O)N(c2ccc(F)c(S(C)(=O)=O)c2)C1=O	male Swiss mouse, plasma	oral, 100 mg/kg, 1 h	31900 ng/mL
O=C1CCC(N2Cc3cc(CO)c(F)cc3C2=O)C(=O)N1 (centres unmarked)	male CD-1 mouse, plasma	intravenous, 1 mg/kg, 4 h	1.7 ng/mL
CC1(C)NC(=O)N(c2ccc(F)c(Br)c2)C1=O	male Swiss mouse, plasma	oral, 100 mg/kg, 48 h	1110 ng/mL
CC(C)(C)S(=O)(=O)c1cc2c(Nc3ccc4scnc4c3)ncnc2cc1OCCOP(=O)(O)O	BALB/c mouse, plasma	oral, 10 mg/kg, 6 h	21 ng/mL
Cc1ccc2c(c1)C(=O)[C@]1(O)CCN(c3ccc4nc(C)ccc4c3)C1=N2	mouse, plasma	intraperitoneal, 10 mg/kg, 30 min	700 nM
CN(C)C(=O)c1cc2cnc(Nc3ccc(-c4ccc5c(=O)cc(N6CCOCC6)oc5c4)cc3)nc2n1C1CCCC1	BALB/c mouse, brain	oral, 20 mg/kg, 24 h, single dose	5.3 ng/g
CC(C)n1ncc2c(C(=O)NCC3(C)CNC3)cc(C3CC3)nc21	female BALB/c mouse, plasma	intraperitoneal, 50 mg/kg, 8 h	240 ng/mL
Cc1nc2ccc(OCc3ccc(C(F)(F)F)cc3)cc2[nH]1	male BALB/c mouse, brain	oral, 10 mg/kg, 72 h	2.7 ng/g
O=Cc1cc2c(cc1F)C(=O)N(C1CCC(=O)NC1=O)C2 (centres unmarked)	male CD-1 mouse, plasma	intravenous, 1 mg/kg, 1.02 min	17.2 ng/mL
O=C1CCC(N2Cc3cc(C4CCN(Cc5ccccc5)CC4)ccc3C2=O)C(=O)N1 (centres unmarked)	male CD-1 mouse, plasma	oral, 3 mg/kg, 4.98 min	49.6 ng/mL
